In brackets after ≈: the same amount, converted by molar mass.
How the values were obtained:
CaCi-8 = assay: Fluconazole MIC determination, CaCi-8; format: cell-based; details: Candida albicans, read-out: MIC for CaCi-8
CaCi-2 [1] = assay: Fluconazole MIC determination, CaCi-2; format: cell-based; details: Candida albicans, read-out: MIC for CaCi-2
[2] = system: C. albicans clinical isolate CaCi-2; assay: CaCi-2 growth inhibition in the presence of fluconazole; format: cell-based, Candida albicans
Method in brief: (§1)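 Candida albicans clinical isolates were incubated with test compound and a fixed 8 μg/mL fluconazole at 37 °C for 48 h. Growth inhibition was read by Alamar blue fluorometry. Values are the average of at least three runs.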

Aqueous = format: physicochemical; details: aqueous / PBS solution, in words
CaCi-2 [3] = assay: CaCi-2 growth inhibition in the absence of fluconazole; format: cell-based, Candida albicans
[4] = system: calcineurin-dependent signaling pathway; assay: Yeast reporter assay, calcineurin-dependent signaling; format: cell-based; details: Saccharomyces cerevisiae, read-out: IC50 calcineurin-dependent signaling pathway
[5] = system: C. albicans clinical isolate CaCi-8; assay: CaCi-8 growth inhibition in the presence of fluconazole; format: cell-based, Candida albicans; details: at approximately 1 μM, with fluconazole
Method in brief: as §1

[6] = system: Hsp90-dependent signaling pathway; assay: Yeast reporter assay, Hsp90-dependent signaling; format: cell-based; details: Saccharomyces cerevisiae, read-out: IC50 Hsp90-dependent signaling pathway
murine 3T3 fibroblasts = assay: Mammalian fibroblast toxicity counterscreen; format: cell-based

OC(Cn1cncn1)(Cn1cncn1)c1ccc(F)cc1F [fluconazole]
MIC (CaCi-8): 8 µg/mL (≈ 26.1 µM)
MIC (CaCi-2 [1]): 2 µg/mL (≈ 6.53 µM)
inhibition at 8 µg/mL ([2]; Candida albicans, read-out: Baseline growth inhibition in CaCi-2): 60 to 80%

COC1=C2C[C@@H](C)C[C@H](OC)[C@H](O)[C@@H](C)/C=C(\C)[C@H](OC(N)=O)[C@@H](OC)/C=C\C=C(/C)C(=O)NC(=CC1=O)C2=O [Geldanamycin]
inhibition at 10 µM ([2]; Candida albicans, read-out: Growth inhibition (control)): 100%

O=C(c1ccc(Cl)cc1)N1CCN(c2ccnc3cc(Cl)ccc23)CC1 [Compound 1]
Solubility (Aqueous): poor aqueous solubility
Effect on CaCi-2 in the absence of fluconazole (CaCi-2 [3]): no discernible effect
Growth inhibition of CaCi-2 ([2]; at approximately 1 μM, with fluconazole): 97–100%
IC50 [4]: > 26 µM
Growth inhibition of CaCi-8 [5]: 97–100%
IC50 [6]: > 26 µM
Concentration up to which murine 3T3 fibroblasts showed no response (murine 3T3 fibroblasts): > 26 µM

Reference: article PMC3287054 (Bioorganic & medicinal chemistry letters, 2011)
